In the array DNA melting data of Ke et al. (doi:10.1101/2024.01.08.574731):

Key:
[1] = folding enthalpy; higher = less favourable; fluorescence melt of hairpins on a sequencing array, two-state fit; conditions: sodium 0.088 M
How it was run: (§1)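 Folding enthalpy and melting temperature come from bootstrapped two-state fits to Cy3 fluorescence of library hairpins carrying annealed Cy3 and quencher oligos on a sequenced MiSeq flow cell. Imaging was done in 50 mM Na-HEPES pH 8.0, 25 mM NaCl, stepping by 2.5 °C up to 60 °C, and signals were normalised to pre-quench Cy3 and to control constructs. Results of four replicates were combined by inverse variance, and fitted temperatures were raised by 9.35 °C to match UV melts.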

[2] = melting temperature; fluorescence melt of hairpins on a sequencing array, two-state fit, raised by 9.35 °C to match UV melts; conditions: sodium 0.088 M
How it was run: as §1

Q: What does the source list for GTCGTAGGAAACTATGGC (.(.(((....))).).)?
A: folding enthalpy [1]: -17.8 kcal/mol; Tm [2]: 32 °C

Q: Which results are given for GAAAGAGGAAACTCTTTC (((((((....)))))))?
A: folding enthalpy [1]: -37.8 kcal/mol; Tm [2]: 51.2 °C

Q: With GACCATGAAAATGGTC ((((((....)))))) as the sequence, how does the folding enthalpy [1] read?
A: Its folding enthalpy is -36.9 kcal/mol.

Q: And the Tm [2]?
A: The Tm was 61.8 °C.

Q: For CGTACGGAAACGTTTACG ((((((....)))..))), which folding enthalpy [1] is on record?
A: The folding enthalpy was -16 kcal/mol.

Q: And the Tm [2]?
A: Its Tm is 37.3 °C.

Q: With GTGTGACGAAAGTCCCAC (((.(((....))).))) as the sequence, how does the folding enthalpy [1] read?
A: The folding enthalpy was -25 kcal/mol.

Q: And the Tm [2]?
A: The Tm was 50.5 °C.

Q: For GTTCGCGAAAGCGAGAAC ((((((....)))..))), which folding enthalpy [1] is on record?
A: The folding enthalpy was -9.97 kcal/mol.

Q: And the Tm [2]?
A: The Tm was 42.3 °C.

Q: For GCAAAGCGAAAGCTTCGC ((.((((....)))).)), which folding enthalpy [1] is on record?
A: The folding enthalpy was -23.8 kcal/mol.

Q: What about the Tm [2] of the same sequence?
A: The Tm was 55.8 °C.

Q: What does the source list for GATCCACTCATGGATC ((((((....))))))?
A: folding enthalpy [1]: -41.5 kcal/mol; Tm [2]: 52.5 °C

Q: Which folding enthalpy [1] does the source give for GCGACCAATCGC ((((....)))) here?
A: Its folding enthalpy is -23.6 kcal/mol.

Q: And the Tm [2]?
A: Its Tm is 44 °C.

Q: What does the source list for GTCAACTCGAAAGAGGAC (((..(((....))))))?
A: folding enthalpy [1]: -20.3 kcal/mol; Tm [2]: 33.2 °C

Q: For GCGGATGCCCGC ((((....)))), which folding enthalpy [1] is on record?
A: The folding enthalpy was -14.4 kcal/mol.

Q: And the Tm [2]?
A: Its Tm is 55 °C.

Q: What does the source list for GTGCACGGAAACACGCAC ((((..(....)..))))?
A: folding enthalpy [1]: -29.2 kcal/mol; Tm [2]: 41.1 °C

Q: Which folding enthalpy [1] does the source give for GCGTAGGGAAACCCACAC (.((.((....)).)).) here?
A: Its folding enthalpy is -10.6 kcal/mol.

Q: What about the Tm [2] of the same sequence?
A: The Tm was 21.3 °C.

Q: What does the source list for GCTCGGCGAAAGCGGGGC ((.(.((....)).).))?
A: folding enthalpy [1]: -20.6 kcal/mol; Tm [2]: 61.1 °C

Q: For CCTTAGAAATAAGG (((((....))))), which folding enthalpy [1] is on record?
A: The folding enthalpy was -10.5 kcal/mol.

Q: What about the Tm [2] of the same sequence?
A: The Tm was 28.6 °C.

Q: For GGGAGACGAAAGTCACCC (((.(((....))).))), which folding enthalpy [1] is on record?
A: The folding enthalpy was -31.5 kcal/mol.

Q: And the Tm [2]?
A: Its Tm is 58.2 °C.

Q: With GGGACTGGAAACAGCCCC (((.(((....))).))) as the sequence, how does the folding enthalpy [1] read?
A: Its folding enthalpy is -35.3 kcal/mol.

Q: What about the Tm [2] of the same sequence?
A: Its Tm is 51.9 °C.

Q: Which results are given for GCTAAACCGAAAGGTAGC (((..(((....))))))?
A: folding enthalpy [1]: -26.1 kcal/mol; Tm [2]: 44.5 °C

Q: Which results are given for GTAGGCGAAAGCCAATAC ((((((....)))..)))?
A: folding enthalpy [1]: -9.29 kcal/mol; Tm [2]: 33.6 °C

Q: Which folding enthalpy [1] does the source give for GCCTGCGAAAGCATCGGC ((((((....)))..))) here?
A: The folding enthalpy was -19.1 kcal/mol.

Q: And the Tm [2]?
A: Its Tm is 47.2 °C.

Q: Which folding enthalpy [1] does the source give for GTAGTCGAAAGACTCTAC ((((((....)))..))) here?
A: Its folding enthalpy is -12.8 kcal/mol.

Q: What about the Tm [2] of the same sequence?
A: Its Tm is 36.2 °C.

Q: For GACCACGAAAGTGTTGTC ((((((....)))..))), which folding enthalpy [1] is on record?
A: The folding enthalpy was -18.7 kcal/mol.

Q: And the Tm [2]?
A: Its Tm is 34.4 °C.

Q: With GCATGTGAAAACATGC ((((((....)))))) as the sequence, how does the folding enthalpy [1] read?
A: The folding enthalpy was -38.3 kcal/mol.

Q: What about the Tm [2] of the same sequence?
A: Its Tm is 64 °C.

Q: Which folding enthalpy [1] does the source give for GATCTGTAGACAGATC ((((((....)))))) here?
A: The folding enthalpy was -35.5 kcal/mol.

Q: What about the Tm [2] of the same sequence?
A: The Tm was 50.8 °C.

Q: With GTTACGAAAGTAAC (((((....))))) as the sequence, how does the folding enthalpy [1] read?
A: Its folding enthalpy is -30 kcal/mol.

Q: What about the Tm [2] of the same sequence?
A: The Tm was 54.7 °C.

Q: For GCGCCCGAAAGGGCACGC ((((((....)))..))), which folding enthalpy [1] is on record?
A: The folding enthalpy was -13.4 kcal/mol.

Q: What about the Tm [2] of the same sequence?
A: The Tm was 63.3 °C.

Q: For CGTTGGCGGAAACGCACG (((..(((....)))))), which folding enthalpy [1] is on record?
A: Its folding enthalpy is -14.6 kcal/mol.

Q: What about the Tm [2] of the same sequence?
A: Its Tm is 41.1 °C.

Q: For GTTTCAGGAAACTGAGAC ((.((((....)))).)), which folding enthalpy [1] is on record?
A: Its folding enthalpy is -24.9 kcal/mol.

Q: And the Tm [2]?
A: Its Tm is 37.3 °C.

Q: With GCCGCGCGAAAGCACAGC ((.(.((....)).).)) as the sequence, how does the folding enthalpy [1] read?
A: The folding enthalpy was -13.6 kcal/mol.

Q: And the Tm [2]?
A: Its Tm is 46.9 °C.

Q: What does the source list for GCTACGCGAAAGCATGGC ((.(.((....)).).))?
A: folding enthalpy [1]: -19.7 kcal/mol; Tm [2]: 37 °C

Q: Which folding enthalpy [1] does the source give for ACGCAGAAATGCGT (((((....))))) here?
A: The folding enthalpy was -21.7 kcal/mol.

Q: What about the Tm [2] of the same sequence?
A: The Tm was 55.7 °C.

Q: For GAAGTTGAAAAACTTC ((((((....)))))), which folding enthalpy [1] is on record?
A: The folding enthalpy was -28.1 kcal/mol.

Q: And the Tm [2]?
A: The Tm was 48.5 °C.

Q: Which folding enthalpy [1] does the source give for GATCTCTCTAGAGATC ((((((....)))))) here?
A: Its folding enthalpy is -37.4 kcal/mol.

Q: And the Tm [2]?
A: The Tm was 56.3 °C.

Q: Which folding enthalpy [1] does the source give for GCTCGGCCGAAAGGCAGC (((..(((....)))))) here?
A: Its folding enthalpy is -8.78 kcal/mol.

Q: What about the Tm [2] of the same sequence?
A: Its Tm is 55.6 °C.

Q: Which folding enthalpy [1] does the source give for GTCGGACGAAAGTCGAC (((.(((....)))))) here?
A: The folding enthalpy was -28 kcal/mol.

Q: What about the Tm [2] of the same sequence?
A: The Tm was 56.9 °C.

Q: Which results are given for GCTAGCGAAAGCTCAAGC ((((((....)))..)))?
A: folding enthalpy [1]: -14 kcal/mol; Tm [2]: 38 °C

Q: Which folding enthalpy [1] does the source give for GTCCTCGGAAACAAGGAC (((((.(....).))))) here?
A: Its folding enthalpy is -25.8 kcal/mol.

Q: And the Tm [2]?
A: Its Tm is 39.3 °C.

Q: What does the source list for GAATGCGAAAGCAGGTTC ((((((....)))..)))?
A: folding enthalpy [1]: -8.65 kcal/mol; Tm [2]: 30.4 °C
